Test results from PubChem BioAssay.
Records with an inconclusive call do not appear.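 The calls were made as follows, unless noted: active = viability at or below 27.92% in each of two runs, the all-compound median minus 4 SD; inconclusive = no clear call, values can overlap the other calls; inactive = the rest.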

Tests used:
[1] = OD615 S. cerevisiae growth inhibition, permissive medium, pilot counter-assay, permissive growth control for S. cerevisiae lifespan shortening project (AID 705;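 active = growth inhibition above 25% in both replicates, a cutoff set 3 SD above the mean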); details: OD615, 24 h, at 10 µM, hits give high values
Outline: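 System: Engineered DeaD yeast | Buffer or medium: SC raffinose/galactose permissive medium | Doses: 10 µM single dose, 0.25% DMSO | Times: 24 h exposure, 30 °C | Measured by: OD615 turbidity read | Read-out: Yeast growth inhibition indicated by reduced 24 h OD615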

[2] = Restrictive medium S. cerevisiae growth inhibition, OD615, pilot screen of yeast lifespan reduction project, restrictive growth control (AID 706;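 active = growth inhibition above a set limit, 3 SD over mean compound inhibition, in both replicates, cut at about 43% in these data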;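 also: modified DeaD lifespan yeast strain shifted to restrictive glucose medium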); details: OD615, 48 h, at 10 µM, hits give high values
Outline: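 Assay system: engineered S. cerevisiae DeaD strain; Buffer or medium: CSMM-D glucose medium; Dosing: 10 µM compound, 0.25% DMSO; Times: cell pre-growth 4 h, compound exposure 48 h, 30 °C; Detection: absorbance (optical density) measured at 615 nm.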

[3] = viability gain of MRP-1-high H69AR cells under doxorubicin, pilot screen, MRP-1 activator project, CellTiter-Glo, duplicate (AID 807;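 active = viability increase at or above a cutoff of the median across tested compounds plus 3 SD, cut at about 8.5% in these data, passing the limit was not always enough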;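 also: compound pretreatment 18-22 h then 72 h combined with doxorubicin; 0% = doxorubicin alone and 100% = vehicle without doxorubicin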); details: H69AR viability with doxorubicin, CellTiter-Glo luminescence; at 10 µM; hits give high values
[4] = growth suppression of beta-catenin knockout HCT116, pilot screen, human colon tumor cells (AID 823;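 active = cell viability at or below a set limit in both duplicate runs, the limit being the all-compound median minus 4 SD, cut at about 23% in these data, passing the limit was not always enough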;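 also: 0% = wells killed by 20 µM Hyamine and 100% = untreated DMSO cell wells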); details: CellTiter-Glo, 60 h, at 10 µM, hits give low values
[5] = growth suppression of PTEN-deleted HCT116, pilot screen, cell-based, HCT116 clonal line, CellTiter-Glo (AID 824); details: 60 h, at 10 µM, hits give low values;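 also: 0% = 20 µM Hyamine control and 100% = vehicle cell control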
[6] = inhibitors of the yeast RAM network, pilot screen, dse1pr::URA3 reporter, 5-FOA selection (AID 869;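 active = inhibition over a set limit, the all-compound mean plus 3 SD, in both replicate runs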;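 also: 0% = DMSO wells with no growth and 100% = 10 µM 1-NA-PP1 with full growth; RAM network block rescues cells from 5-FOA so hits raise OD615 growth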); details: S. cerevisiae dse1pr::URA3 5-FOA growth, OD615, 2 d; at 10 µM; hits give high values; strain carries analog-sensitive mutant Cbk1 kinase
[7] = RAM signaling pathway blockade in yeast – S. cerevisiae, Pdr1DBD-CYC8 efflux-inhibited sensitized strain, primary screen (AID 1298;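 active = RAM network inhibition above 8.4% in each of two replicates, 3 SD over the compound average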;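 also: 0% = DMSO untreated cells without growth and 100% = 10 µM 1-NA-PP1 full growth; higher means more yeast growth rescued from 5-FOA killing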); details: S. cerevisiae cbk1-as DSE1-URA3 strain, 5-FOA growth OD615, 2 d; at 50 µM; hits give high values

CCOC(=O)c1cnn(CC2CCCCC2)c1N
inactive: growth inhibition [1] 0.805% | growth inhibition [2] 1.77% | viability increase [3] -0.78% | viability [4] 92.4% | viability [5] 94.4% | inhibition [6] 0.96% | RAM network inhibition [7] -0.52%

COc1ccc2nc(NC(=O)C3COc4ccccc4O3)sc2c1 (stereo not drawn)
inactive: growth inhibition [1] -5.73% | growth inhibition [2] -9.21% | viability increase [3] 2.25% | viability [4] 100% | viability [5] 91.7% | inhibition [6] 2.08% | RAM network inhibition [7] 2.86%

CC1CCCN(Cc2nc3c(c(=O)n(C)c(=O)n3C)n2Cc2c(F)cccc2Cl)C1 (stereo not drawn)
inactive: growth inhibition [1] -8.39% | growth inhibition [2] -6.31% | viability increase [3] -4.6% | viability [4] 84.4% | viability [5] 80.2% | inhibition [6] 1.09% | RAM network inhibition [7] 10.9%

COc1ccc(NC2c3ccccc3C(=O)N2Cc2ccco2)cc1OC (stereo not drawn)
inactive: growth inhibition [1] 6.53% | growth inhibition [2] 6.86% | viability increase [3] -3.63% | viability [4] 97.5% | viability [5] 89.7% | inhibition [6] 0.985% | RAM network inhibition [7] 3.72%

CCOc1ccccc1C1CC(c2ccc(F)cc2)Nc2nc(N)nn21 (stereo not drawn)
inactive: growth inhibition [1] -2.63% | growth inhibition [2] 6.8% | viability increase [3] 1.61% | viability [4] 89.2% | viability [5] 90.1% | inhibition [6] 0.785% | RAM network inhibition [7] 2.07%

CC(C)C(C(=O)NC(C)(C)C)N1C(=O)c2ccccc2C1=O (stereo not drawn)
inactive: growth inhibition [1] -7.04% | growth inhibition [2] 0.73% | viability increase [3] 0.34% | viability [4] 101% | viability [5] 101% | inhibition [6] -0.63% | RAM network inhibition [7] 12.4%

COc1ccc(C(=O)Oc2ccc3c(c2)OCO3)cc1OC
inactive: growth inhibition [1] -6.54% | growth inhibition [2] -4.45% | viability increase [3] -0.06% | viability [4] 85.9% | viability [5] 100% | inhibition [6] 1.68% | RAM network inhibition [7] 3.32%

O=c1cc(-c2ccccc2Cl)c2c([nH]1)CCC2
inactive: growth inhibition [1] -9.7% | growth inhibition [2] 0.91% | viability increase [3] -2.8% | viability [4] 94.5% | viability [5] 87.2% | inhibition [6] 1.71% | RAM network inhibition [7] 0.26%

O=C(NCCCN1CCOCC1)c1ccc(CS(=O)(=O)c2ccc(Br)cc2)o1
inactive: growth inhibition [1] -9.31% | growth inhibition [2] -11% | viability increase [3] -0.56% | viability [4] 99.8% | viability [5] 96.2% | inhibition [6] 2.23% | RAM network inhibition [7] 3.6%

CCOc1ccc(/C(=N\O)C(C)NO)cc1 (stereo not drawn)
inactive: growth inhibition [1] -16.4% | growth inhibition [2] -10.4% | viability increase [3] 1.06% | viability [4] 87.9% | viability [5] 97.1% | inhibition [6] 0.925% | RAM network inhibition [7] 3.88%

COc1ccc(COC(=O)C2=C(C)NC(=O)NC2c2ccc(O)c(OC)c2)cc1 (stereo not drawn)
inactive: growth inhibition [1] -12% | growth inhibition [2] -17.8% | viability increase [3] 3.03% | viability [4] 93.1% | viability [5] 89.2% | inhibition [6] 0.34% | RAM network inhibition [7] 1.52%

Cc1ccc(Cn2c3ccccc3c3cn[nH]c(=O)c32)cc1
inactive: growth inhibition [1] -15.7% | growth inhibition [2] -24.6% | viability increase [3] -3.48% | viability [4] 101% | viability [5] 91.1% | inhibition [6] 2.17% | RAM network inhibition [7] 3.88%

CCOC(=O)C1=C(CS(=O)(=O)c2ccccc2)NC(=O)NC1c1ccccc1OCC (stereo not drawn)
inactive: growth inhibition [1] -15.1% | growth inhibition [2] -5.42% | viability increase [3] 0.13% | viability [4] 98.7% | viability [5] 101% | inhibition [6] 2.07% | RAM network inhibition [7] -0.04%

CSC(=NS(=O)(=O)c1ccc(C)cc1)SC
inactive: growth inhibition [1] -11% | growth inhibition [2] -20.2% | viability increase [3] -1.03% | viability [4] 94.6% | viability [5] 93.1% | inhibition [6] 2.02% | RAM network inhibition [7] 4.14%

COC(=O)c1c(-c2ccc(C)cc2)csc1N
inactive: growth inhibition [1] 1.67% | growth inhibition [2] 0.135% | viability increase [3] -3.98% | viability [4] 75.8% | viability [5] 87.8% | inhibition [6] -0.61% | RAM network inhibition [7] -1.79%

CCSCCOC(=O)C1=C(C)NC(=O)NC1c1cc(OC)ccc1OC (stereo not drawn)
inactive: growth inhibition [1] -4.26% | growth inhibition [2] 4.14% | viability increase [3] -1.14% | viability [4] 86.9% | viability [5] 90.8% | inhibition [6] 1.79% | RAM network inhibition [7] 2.39%

Cc1csc2nc(CNS(=O)(=O)c3ccc(-c4ccccc4)cc3)cn12
inactive: growth inhibition [1] -8.76% | growth inhibition [2] 7% | viability increase [3] -1.09% | viability [4] 90.2% | viability [5] 93.7% | inhibition [6] 0.94% | RAM network inhibition [7] 4.87%

Cc1ccc(CCN2CC(C(=O)NCCCN3CCN(C)CC3)CC2=O)cc1 (stereo not drawn)
inactive: growth inhibition [1] 1.07% | growth inhibition [2] -3.19% | viability increase [3] -2.38% | viability [4] 75.9% | viability [5] 92.8% | inhibition [6] -0.675% | RAM network inhibition [7] 1.23%

Cc1onc(-c2ccccc2)c1C(=O)Nc1sc2c(c1C#N)CCC2
inactive: growth inhibition [1] 3.88% | growth inhibition [2] 4.25% | viability increase [3] -4.93% | viability [4] 59.7% | viability [5] 54.3% | inhibition [6] 1.58% | RAM network inhibition [7] 0.09%

COC(=O)C(C)n1cnc2c(nnn2-c2cccc(Cl)c2)c1=O (stereo not drawn)
inactive: growth inhibition [1] -6.67% | growth inhibition [2] 1.2% | viability increase [3] 2.08% | viability [4] 110% | viability [5] 99% | inhibition [6] 0.05% | RAM network inhibition [7] 6.76%

CSC1=N/C(=C\c2ccc(C)o2)C(=O)S1
inactive: growth inhibition [1] -2.35% | growth inhibition [2] 1.15% | viability increase [3] -2.31% | viability [4] 104% | viability [5] 102% | inhibition [6] 0.93% | RAM network inhibition [7] -0.21%

Cn1cccc1Cc1nnc(SCC(=O)NC2CCCC2)n1-c1ccc(F)cc1
inactive: growth inhibition [1] 1.76% | growth inhibition [2] 6.74% | viability increase [3] -2.12% | viability [4] 104% | viability [5] 96.7% | inhibition [6] 0.675% | RAM network inhibition [7] 3.25%

Cc1ccc(N2C(=O)c3ccccc3C2Nc2ccccc2F)nc1 (stereo not drawn)
inactive: growth inhibition [1] -7.38% | growth inhibition [2] -1.2% | viability increase [3] -1.31% | viability [4] 88.3% | viability [5] 90.8% | inhibition [6] 2.46% | RAM network inhibition [7] 10.5%

CCOC(=O)c1cc2c(n(-c3ccc(C)cc3)c1=O)CCCC2=O
inactive: growth inhibition [1] -9.02% | growth inhibition [2] -16.6% | viability increase [3] -3.28% | viability [4] 99.3% | viability [5] 94.8% | inhibition [6] 0.59% | RAM network inhibition [7] 2.29%
